Assay [1] is described as follows: inhibitors of TNFa-induced NFkB p65 translocation, primary screen, imaging, HUVEC, MLSMR starter and 10KST1 sets (AID 438;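 active = inhibition above 20% together with a positive visual image hit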;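 note: compound added about 3h40 before a 20 min TNFalpha stimulation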;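 for inhibition: signal is the nuclear over cytoplasmic p65 intensity ratio per well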). The settings on record: HUVEC TNFa-induced p65 nuclear translocation; cell count: measured here: nuclei count (cytotoxicity indicator), at 2.08 µM; inhibition: at 2 µM, stronger effect = higher value, 0% TNFa-plus-vehicle, 100% no-TNFa wells.
Assay [2] can be described thus: inhibitors of mutant huntingtin aggregation, primary screen, imaging, exon1htt(103Q)mCFP cells, high-content imaging (AID 483;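 active = visual image review flags a hit and inhibition of aggregation exceeds 20%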;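 note: compound exposure lasted 3 days before fixation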;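 for nuclei count: percent of the per-plate median nuclei count of sample wells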). The settings on record: exon1htt(103Q)mCFP cell line, aggregate imaging, at 2 µM; inhibition of aggregation: stronger effect = higher value; nuclei count: measured here: cell count, toxicity.
The nature of assay [3]: inhibitors of E-selectin induction by TNFa, primary screen, imaging, HUVEC, immunofluorescence, MLSMR starter and 10KST1 sets (AID 487;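 active = visually confirmed hit in the image check and inhibition above 20%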;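 for inhibition: signal is fraction of cell area covered by stained E-selectin grains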;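 for nuclei count: 100% = median nuclei count of all wells on the same plate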). The settings on record: HUVEC TNFalpha-induced E-selectin immunofluorescence imaging, at 2 µM; inhibition: stronger effect = higher value; nuclei count: measured here: cell number, toxicity.
Assay [4] has as its target Voltage-gated potassium channel subunit beta-2 (Rattus norvegicus) (UniProt P62483). Description: KvBeta enzyme negative modulators, primary screen, biochemical, NADPH fluorescence (AID 622;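 active = fluorescence slope higher than the sample average by over 3 SD, cut at about -0.22 in these data, passing the limit was not always enough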;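 note: slope of raw intensity against log time taken from 70 to 1610 s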). The settings on record: recombinant KvBeta, 4-cyanobenzaldehyde reduction, at 10 µM, stronger effect = higher value.
Assay [5] has the same target. Description: KvBeta positive modulators, primary screen, biochemical, NADPH fluorescence (AID 623;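 active = NADPH fluorescence slope more negative than the mean of all samples by about 3 SD, 99.7% confidence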;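 note: fluorescence intensity change per second fitted from 20 to 320 s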). The settings on record: Recombinant KvBeta, NADPH fluorescence decrease slope, 10 min; at 10 µM; stronger effect = lower value.
Assay [6] addresses Muscarinic acetylcholine receptor M4 (Homo sapiens) (UniProt P08173). Description: compounds altering M4/GIRK thallium flux, either direction, primary screen, M4 allosteric agonist project, cell-based, HEK293 M4/GIRK, BTC-AM (AID 625;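 active = fluorescence slope after compound addition differing from the mean of all tested samples at 99.7% confidence, mostly higher but some lower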;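 note: thallium influx through GIRK channels coupled to M4 in HEK293 cells with BTC-AM dye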). The settings on record: at 10 µM, actives lie on both sides. The method in brief:
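System: HEK293 cells with M4 receptor and GIRK channels | Incubation: Cells overnight at 37 °C, BTC-AM loading 1 h, reads 2 min total | Technique: Kinetic BTC-AM fluorescence sampled at 1 Hz, 10 s pre-addition baseline | Measure: Post-addition slope, 15–24 s, of baseline-normalized fluorescence | Control set: Carbachol positive, DMSO negative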

Assay [7] in a line: inhibitors of Sendai virus-induced IRF3 signaling, primary screen, TLR/RLR signaling modifier project, cell-based, Sendai virus stimulus, luciferase, 10K MLSCN set (AID 602276).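 Note: firefly luciferase from ISG56 promoter only with Renilla not read in this screen; 0% = Sendai virus plus DMSO and 100% = medium plus DMSO without virus.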 The settings on record: HEK293 RL24 IRF3 luciferase reporter, at 10 µM, stronger effect = higher value. On the technique in general: In a reporter assay the amount or activity of a reporter protein is the signal.

A short description of assay [8]: inhibitors of poly I:C-induced TLR3 signaling, primary screen, cell-based, poly I:C stimulus, luciferase, 10K MLSCN set (AID 602277;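 active = inhibition of the reporter signal at or above 50%; inactive = inhibition below 50%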). The settings on record: HEK293-TLR3 RL24 IRF3 luciferase reporter, at 10 µM, stronger effect = higher value.

The source made the active and inactive calls.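 Rule for the calls, unless noted: active = inhibition at or above 50% at 10 µM; inactive = inhibition below 50%.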

Chain of Muscarinic acetylcholine receptor M4 (Homo sapiens) (P08173 whole entry, looked up): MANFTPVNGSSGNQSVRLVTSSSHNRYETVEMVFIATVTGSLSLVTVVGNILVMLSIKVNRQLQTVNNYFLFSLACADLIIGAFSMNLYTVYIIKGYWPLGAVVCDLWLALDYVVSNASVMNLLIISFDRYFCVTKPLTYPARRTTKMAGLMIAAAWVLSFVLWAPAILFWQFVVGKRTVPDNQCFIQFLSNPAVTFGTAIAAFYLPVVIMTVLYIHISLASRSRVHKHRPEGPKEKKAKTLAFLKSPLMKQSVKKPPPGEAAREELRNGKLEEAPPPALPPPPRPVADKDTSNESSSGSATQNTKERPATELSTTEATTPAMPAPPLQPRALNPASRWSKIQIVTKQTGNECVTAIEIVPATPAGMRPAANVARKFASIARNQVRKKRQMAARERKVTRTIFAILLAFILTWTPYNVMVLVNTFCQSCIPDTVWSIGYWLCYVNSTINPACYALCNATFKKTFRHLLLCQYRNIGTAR
Chain of Voltage-gated potassium channel subunit beta-2 (Rattus norvegicus) (P62483 whole entry, looked up): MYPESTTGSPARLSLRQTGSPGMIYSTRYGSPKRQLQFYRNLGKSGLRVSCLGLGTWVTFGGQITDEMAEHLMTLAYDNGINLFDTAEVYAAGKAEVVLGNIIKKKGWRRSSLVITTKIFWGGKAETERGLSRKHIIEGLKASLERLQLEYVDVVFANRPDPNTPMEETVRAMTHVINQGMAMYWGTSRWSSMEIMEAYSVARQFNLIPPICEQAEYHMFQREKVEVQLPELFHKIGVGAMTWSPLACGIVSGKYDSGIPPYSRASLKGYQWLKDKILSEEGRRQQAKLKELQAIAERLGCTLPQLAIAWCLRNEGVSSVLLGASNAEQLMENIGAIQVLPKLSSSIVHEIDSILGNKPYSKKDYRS

As a reminder, the inhibition is the drop in the measured response relative to a control, in per cent. Regarding `Nc1nc(C2C(=O)CCCC2=O)cs1`, in assay [1], the cell count came to 391. Further, the inhibition was -16.3% (inactive) in assay [1], -93.1% (inactive) in assay [3], 8.39% (inactive) in assay [7] and 2.35% (inactive) in assay [8]. The inhibition of aggregation in assay [2] was -1.6% (inactive). The nuclei count in assay [2] amounted to 103%; in assay [3], 148%. In addition, the fluorescence slope in assay [4] is -0.511 (inactive); in assay [6], 0.00345 (inactive). For the same molecule, in assay [5], the NADPH fluorescence slope is -9.1e-05 (inactive).

Take `C=CCC(Nc1ccco1)c1ccccc1` (centres undefined): the cell count in assay [1] was determined as 393. Further, the inhibition in assay [1] was 2.5% (inactive); in assay [3] it was -17.9% (inactive); in assay [7], 19% (inactive); in assay [8], 19.6% (inactive). For the same molecule, in assay [2], the inhibition of aggregation is 3.4% (inactive). Besides, the nuclei count in assay [2] stood at 112%; in assay [3], 114%. Further, the fluorescence slope in assay [4] is -0.498 (inactive); in assay [6], 0.00454 (inactive). For the same molecule, the NADPH fluorescence slope in assay [5] is -2.9e-05 (inactive).

Regarding `Cc1ccc(OCC(=O)N2CCN(C(=O)CCC3CCCC3)CC2)cc1`, the cell count in assay [1] came to 319. In addition, the inhibition in assay [1] is 0.5% (inactive); in assay [3], -1.5% (inactive); in assay [7] it was 12% (inactive); in assay [8], 11.5% (inactive). Besides, the inhibition of aggregation in assay [2] was -30.7% (inactive). For the same molecule, the nuclei count in assay [2] is 84.9%; in assay [3], 108%. The fluorescence slope was -0.242 (inactive) in assay [4] and 0.00663 (inactive) in assay [6]. The NADPH fluorescence slope in assay [5] is -1.9e-05 (inactive).

As to `CN(C)S(=O)(=O)c1ccc(C(=O)N2CCC(c3nc4ccccc4o3)CC2)cc1`, the cell count in assay [1] came to 468. The inhibition was 8.2% (inactive) in assay [1], 40.1% (inactive) in assay [3], 10.5% (inactive) in assay [7] and 12.2% (inactive) in assay [8]. In addition, in assay [2], the inhibition of aggregation is -9.7% (inactive). The nuclei count in assay [2] turned out to be 103%; in assay [3], 95%. Besides, the values for the fluorescence slope in assay [4] and in assay [6] were -0.427 (inactive) and 0.00556 (inactive), respectively. For the same molecule, the NADPH fluorescence slope in assay [5] is -9.6e-05 (inactive).

`Cc1ccc2nc(NC(=O)C3CCN(S(=O)(=O)c4cccc5nsnc45)CC3)sc2c1`: in assay [1], the cell count is 540. Further, the inhibition in assay [1] was 0% (inactive); in assay [3], 38.3% (inactive); in assay [7], -4.97% (inactive); in assay [8], -45% (inactive). Further, the inhibition of aggregation in assay [2] was -1.9% (inactive). For the same molecule, the figures for the nuclei count in assay [2] and in assay [3] were 105% and 100%, respectively. Further, the fluorescence slope was -0.414 (inactive) in assay [4] and 0.00593 (inactive) in assay [6]. Further, the NADPH fluorescence slope in assay [5] was -9.1e-05 (inactive).

For the molecule `COc1ccc(CNc2nc3nc(C)cc(C)n3n2)cc1OC`, the cell count in assay [1] turned out to be 646. The inhibition in assay [1] was -15.5% (inactive); in assay [3], -5.7% (inactive); in assay [7], 13.3% (inactive); in assay [8], 12.9% (inactive). Also, the inhibition of aggregation in assay [2] was 39.5% (active). Besides, the nuclei count in assay [2] was determined as 107%; in assay [3], 115%. The fluorescence slope in assay [4] is -0.422 (inactive); in assay [6], 0.00355 (inactive). In addition, the NADPH fluorescence slope in assay [5] was -0.000434 (inactive).

With `CCN1C(=O)/C(=C/N2CCc3ccccc32)SC1=S`, the cell count in assay [1] came to 382. Besides, the inhibition is 1.8% (inactive) in assay [1], -1.2% (inactive) in assay [3], -26.3% (inactive) in assay [7] and -99.1% (inactive) in assay [8]. In addition, in assay [2], the inhibition of aggregation was -22.3% (inactive). Moreover, the results for the nuclei count in assay [2] and in assay [3] were 117% and 100%, respectively. The fluorescence slope in assay [4] was -0.403 (inactive); in assay [6] it was 0.00654 (inactive). In addition, the NADPH fluorescence slope in assay [5] is -2.8e-05 (inactive).

`Cc1cc(C(=O)CSCc2nnc3n(CCC(C)C)c(=O)c4ccccc4n23)c(C)n1C`: the cell count in assay [1] is 284. Besides, the inhibition is -11.2% (inactive) in assay [1], -26.1% (inactive) in assay [3], 14.8% (inactive) in assay [7] and 26.1% (inactive) in assay [8]. Besides, in assay [2], the inhibition of aggregation is -1.8% (inactive). The nuclei count in assay [2] came to 94.2%; in assay [3], 88.8%. Moreover, the fluorescence slope in assay [4] is -0.558 (inactive); in assay [6], 0.00507 (inactive). The NADPH fluorescence slope in assay [5] is 3.1e-06 (inactive).

For the molecule `COC(=O)c1cc(NC(=O)C2CC=CCC2C(=O)O)cc(C(=O)OC)c1` (centres undefined), the cell count in assay [1] amounted to 800. The inhibition in assay [1] was -6.9% (inactive); in assay [3] it was 5.2% (inactive); in assay [7] it was 9.55% (inactive); in assay [8] it was 7.94% (inactive). Moreover, the inhibition of aggregation in assay [2] was -7.4% (inactive). In addition, the values for the nuclei count in assay [2] and in assay [3] were 108% and 97.7%, respectively. Further, the fluorescence slope in assay [4] is -0.536 (inactive); in assay [6], 0.00439 (inactive). Also, the NADPH fluorescence slope in assay [5] is -4.3e-05 (inactive).

Consider `COc1ccc(-n2c(SCCC(=O)O)nnc2-c2ccncc2)cc1`, for which the cell count in assay [1] is 359. Moreover, the inhibition was -6.2% (inactive) in assay [1], -27.4% (inactive) in assay [3], 18% (inactive) in assay [7] and 36.6% (inactive) in assay [8]. Also, the inhibition of aggregation in assay [2] was -2.3% (inactive). The nuclei count in assay [2] was determined as 98.2%; in assay [3] it was 127%. Besides, the fluorescence slope in assay [4] was -0.56 (inactive); in assay [6], 0.00569 (inactive). In addition, in assay [5], the NADPH fluorescence slope was 4e-06 (inactive).

Regarding `Cc1cc2c(cc(C(=O)NCc3cccnc3)n2Cc2ccc(Cl)cc2)o1`, in assay [1], the cell count was found to be 672. For the same molecule, the inhibition is -16.6% (inactive) in assay [1], -91.9% (inactive) in assay [3], 12.1% (inactive) in assay [7] and 14.8% (inactive) in assay [8]. The inhibition of aggregation in assay [2] is -46.1% (inactive). Moreover, the values for the nuclei count in assay [2] and in assay [3] were 127% and 99.8%, respectively. Further, the fluorescence slope in assay [4] is -0.49 (inactive); in assay [6], 0.00518 (inactive). The NADPH fluorescence slope in assay [5] was -2.7e-06 (inactive).

`CCCCOc1ccc(-c2nnn(CC(=O)NCc3ccco3)n2)cc1`: the cell count in assay [1] turned out to be 457. For the same molecule, the inhibition is 3.9% (inactive) in assay [1], -62% (inactive) in assay [3], 30.6% (inactive) in assay [7] and -15.6% (inactive) in assay [8]. The inhibition of aggregation in assay [2] is -61.8% (inactive). Moreover, the values for the nuclei count in assay [2] and in assay [3] were 18.8% and 104%, respectively. Also, the fluorescence slope in assay [4] was -0.523 (inactive); in assay [6] it was 0.00448 (inactive). In addition, the NADPH fluorescence slope in assay [5] is -0.000212 (inactive).

In the case of `O=C(NCCN1CCN(c2ccccc2)CC1)c1ccc(NC(=O)C2CCCO2)cc1` (centres undefined), the cell count in assay [1] was determined as 562. Also, the inhibition in assay [1] is -21.6% (inactive); in assay [3], -135% (inactive); in assay [7], 3.22% (inactive); in assay [8] it was 6.35% (inactive). Moreover, the inhibition of aggregation in assay [2] was -9% (inactive). Moreover, the nuclei count came to 99.2% in assay [2] and 114% in assay [3]. Also, the fluorescence slope in assay [4] was -0.468 (inactive); in assay [6] it was 0.00539 (inactive). In addition, the NADPH fluorescence slope in assay [5] is 5.8e-06 (inactive).

With `Cc1ccccc1NC(=O)c1ccc(NC(=O)c2ccco2)cc1`, in assay [1], the cell count is 423. For the same molecule, the inhibition was -1% (inactive) in assay [1], -30.5% (inactive) in assay [3], -7.81% (inactive) in assay [7] and -35.1% (inactive) in assay [8]. Also, the inhibition of aggregation in assay [2] was 10.9% (inactive). The nuclei count in assay [2] came out at 116%; in assay [3], 113%. Moreover, the fluorescence slope in assay [4] was -0.462 (inactive); in assay [6] it was 0.00647 (inactive). Moreover, the NADPH fluorescence slope in assay [5] is -2.6e-05 (inactive).

(Values after PubChem BioAssay.)
